Molecules are shown by their SMILES.

In general, inhibition refers to the drop in the measured response relative to a control, in per cent.

For series [1], the system named is THP-1. Kind of series: Antiinflammatory activity in human THP1 cells assessed as inhibition of LPS-induced TNFalpha release at 10 uM preincubated for 30 mins before LPS challenge by ELISA. It is filed as functional. Background: An ELISA detects its analyte on a solid surface through an enzyme-linked reagent.
For series [2], the system named is Calu-1. Kind of series: Growth inhibition of human Calu1 cells at 10 uM after 24 hrs by propidium iodide assay. It is filed as functional. The note with it: Calu-1, 24 h, read-out: GI.
The subject of series [3] is Radical scavenging activity. Kind of series: Antioxidant activity assessed as radical DPPH scavenging activity at 1 mM/mL. It is filed as functional. In short, it runs like this:
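DPPH radical scavenging by the Blois method. Compound stock solutions (1 mM) were mixed with 0.3 mM DPPH in methanol in a 3 mL total reaction and left to react at room temperature.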
In general terms: Loss of DPPH colour is used to gauge radical scavenging.

The subject of series [4] is HCT-116. The experiment in a line: Growth inhibition of human HCT116 cells at 10 uM after 48 hrs by propidium iodide assay. The note with it: HCT-116, 48 h, read-out: GI.
Series [5] has as its system NCI-H460. The experiment in a line: Growth inhibition of human H460 cells at 10 uM after 24 hrs by propidium iodide assay. The note with it: NCI-H460, 24 h, read-out: GI. It is filed as functional.
The test system of series [6] is PANC-1. The experiment in a line: Growth inhibition of human PANC1 cells at 10 uM after 48 hrs by propidium iodide assay. The note with it: PANC-1, 48 h, read-out: GI.
Series [7] in a line: Toxicity against […] assessed as cell growth. It is filed as cell-based. Further details: concentration or dose not given beside the values.
The test system of series [8] is THP-1. The experiment in a line: Antiinflammatory activity in human THP1 cells assessed as inhibition of LPS-induced IL6 release at 10 uM preincubated for 30 mins before LPS challenge by ELISA. Format: functional.
The test system of series [9] is ACHN. Kind of series: Growth inhibition of human ACHN cells at 10 uM after 48 hrs by propidium iodide assay. The note with it: read-out: GI.
Series [10] relates to NCI-H460. The experiment in a line: Growth inhibition of human H460 cells at 500 nM after 48 hrs by propidium iodide assay. The note with it: NCI-H460, 48 h, read-out: GI.
Series [11] deals with ACHN. The experiment in a line: Growth inhibition of human ACHN cells at 500 nM after 48 hrs by propidium iodide assay. The note with it: read-out: GI.
Series [12] relates to HCT-116. Kind of series: Growth inhibition of human HCT116 cells at 500 nM after 48 hrs by propidium iodide assay. The note with it: HCT-116, 48 h, read-out: GI.
Series [13] relates to Calu-1. Kind of series: Growth inhibition of human Calu1 cells at 500 nM after 24 hrs by propidium iodide assay. It is filed as functional. The note with it: Calu-1, 24 h, read-out: GI.
Series [14] has as its system PANC-1. The experiment in a line: Growth inhibition of human PANC1 cells at 500 nM after 24 hrs by propidium iodide assay. It is filed as functional. The note with it: PANC-1, 24 h, read-out: GI.
Series [15] relates to PANC-1. The experiment in a line: Growth inhibition of human PANC1 cells at 700 nM after 48 hrs by propidium iodide assay. The note with it: PANC-1, 48 h, read-out: GI.
The subject of series [16] is HCT-116. Kind of series: Growth inhibition of human HCT116 cells at 700 nM after 48 hrs by propidium iodide assay. The note with it: HCT-116, 48 h, read-out: GI.
The test system of series [17] is NCI-H460. The experiment in a line: Growth inhibition of human H460 cells at 700 nM after 48 hrs by propidium iodide assay. The note with it: NCI-H460, 48 h, read-out: GI.
For series [18], the system named is ACHN. The experiment in a line: Growth inhibition of human ACHN cells at 700 nM after 48 hrs by propidium iodide assay. The note with it: read-out: GI.
Series [19] relates to Calu-1. The experiment in a line: Growth inhibition of human Calu1 cells at 700 nM after 24 hrs by propidium iodide assay. The note with it: Calu-1, 24 h, read-out: GI. It is filed as functional.
Series [20] deals with THP-1. Kind of series: Antiinflammatory activity in human THP1 cells assessed as inhibition of LPS-induced TNFalpha release at 1 uM preincubated for 30 mins before LPS challenge by ELISA. Format: functional. In short, it runs like this:
(§1)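 PMA-differentiated THP-1 cells grown in RPMI 1640 with 10% FBS, penicillin and streptomycin. Compounds in 0.5% DMSO were added and preincubated 30 min at 37 °C, then cells were stimulated with E. coli 0127:B8 LPS. Released cytokine was quantified with a BD Biosciences kit per the manufacturer. Percent inhibition of release was calculated versus control. Cytotoxicity was checked in parallel by CCK-8.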

Series [21] relates to THP-1. Kind of series: Antiinflammatory activity in human THP1 cells assessed as inhibition of LPS-induced IL6 release at 1 uM preincubated for 30 mins before LPS challenge by ELISA. It is filed as functional. In short, it runs like this: as §1

Take `COc1cc(/C=C/C(=O)c2ccc(Cl)cc2)cc(OC)c1OC`: the inhibition at 10 µM in the series on THP-1 [1] was determined as 98%; with THP-1 [8], 100%. Also, the inhibition of growth at 10 µM in the series with Calu-1 [2] is 67%; in the series with HCT-116 [4] it was 92%; with NCI-H460 [5], 54%; with PANC-1 [6], 66%; with ACHN [9], 57%. The values for the Activity in series [3] and in series [7] were 36.5% and 79%, respectively.

For `Nc1ccn([C@@H]2O[C@H](CO)[C@@H](O)C2(F)F)c(=O)n1` [GEMCITABINE], the inhibition of growth at 0.5 µM worked out at 68% with NCI-H460 [10]; 70% in the series on ACHN [11]; 76% in the series on HCT-116 [12]; 70% in the series on Calu-1 [13]; 71% in the series with PANC-1 [14].

Take `CN1CC[C@H](c2c(O)cc(O)c3c(=O)cc(-c4ccccc4Cl)oc23)[C@H](O)C1` [ALVOCIDIB]: the inhibition of growth at 0.7 µM in the series with PANC-1 [15] is 75%; in the series on HCT-116 [16], 71%; in the series with NCI-H460 [17] it was 84%; with ACHN [18] it was 68%; with Calu-1 [19] it was 68%.

In the case of `COc1ccc(/C=C/C(=O)c2ccc(Cl)cc2)c(OC)c1`, the inhibition at 10 µM in the series with THP-1 [1] worked out at 0%; in the series with THP-1 [8] it was 12%. In addition, the inhibition of growth at 10 µM stood at 28% with Calu-1 [2]; 22% in the series on HCT-116 [4]; 29% in the series with NCI-H460 [5]; 29% in the series with PANC-1 [6]; 28% in the series with ACHN [9]. For the same compound, the Activity in [3] is 26.4%; in series [7], 0%.

For `COc1ccc(/C=C/C(=O)c2ccc(Cl)cc2Cl)c(OC)c1`, the figures for the inhibition at 10 µM in the series with THP-1 [1] and in the series on THP-1 [8] were 0% and 6%, respectively. Besides, the inhibition of growth at 10 µM in the series with Calu-1 [2] worked out at 30%; in the series with HCT-116 [4] it was 26%; with NCI-H460 [5], 29%; in the series on PANC-1 [6], 35%; with ACHN [9] it was 35%. Besides, the Activity in series [3] is 11.3%; in [7], 2%.

As to `C[C@@H]1C[C@H]2[C@@H]3CCC4=CC(=O)C=C[C@]4(C)[C@@]3(F)[C@@H](O)C[C@]2(C)[C@@]1(O)C(=O)CO` [DEXAMETHASONE], the inhibition at 1 µM was 73% in the series on THP-1 [20] and 84% in the series on THP-1 [21]. Besides, the Activity in series [7] came out at 0%.

Turning to `COc1ccc(C(=O)/C=C/c2ccc(OC)cc2OC)cc1`, the inhibition at 10 µM in the series on THP-1 [1] amounted to 0%; with THP-1 [8] it was 39%. The inhibition of growth at 10 µM in the series on Calu-1 [2] came to 31%; in the series with HCT-116 [4], 37%; in the series with NCI-H460 [5] it was 38%; with PANC-1 [6], 36%; in the series on ACHN [9], 45%. Also, the values for the Activity in series [3] and in [7] were 32.3% and 29%, respectively.

For `COc1ccc(O)c(C(C)(C)C)c1.COc1ccc(O)cc1C(C)(C)C`, the Activity in [3] came to 74%.

With `COc1cc(/C=C/C(=O)c2ccccc2)cc(OC)c1OC`, the inhibition at 10 µM in the series on THP-1 [1] and in the series on THP-1 [8] was 100% in each case. The inhibition of growth at 10 µM came to 7% in the series with Calu-1 [2]; 0% with HCT-116 [4]; 15% with NCI-H460 [5]; 7% in the series with PANC-1 [6]; 33% in the series on ACHN [9]. In addition, the Activity came to 47.2% in series [3] and 73% in series [7].

With `COc1ccc(/C=C/C(=O)c2ccc(OC)cc2OC)c(OC)c1`, the inhibition at 10 µM with THP-1 [1] is 2%; with THP-1 [8], 81%. Besides, the inhibition of growth at 10 µM in the series on Calu-1 [2] worked out at 32%; with HCT-116 [4] it was 31%; in the series with NCI-H460 [5], 38%; with PANC-1 [6], 43%; in the series with ACHN [9], 48%. For the same compound, the Activity in series [3] amounted to 31.3%; in [7], 35%.

In the case of `COc1ccc(/C=C/C(=O)c2ccccc2)c(OC)c1`, the inhibition at 10 µM in the series on THP-1 [1] came out at 98%; in the series on THP-1 [8] it was 100%. In addition, the inhibition of growth at 10 µM in the series on Calu-1 [2] came to 91%; in the series with HCT-116 [4], 95%; with NCI-H460 [5], 92%; in the series on PANC-1 [6] it was 94%; in the series on ACHN [9], 93%. The Activity in [3] turned out to be 38%; in series [7] it was 79%.

For the origin of these results see ChEMBL document CHEMBL1156852, “Synthesis and biological evaluation of simple methoxylated chalcones as anticancer, anti-inflammatory and antioxidant agents” (Bioorg Med Chem, 2010).
